Test [1] concerns ICSS in rats. Kind of test: Intracranial self-stimulation. It is filed as in vivo, rat. The following applies: i.p.
For test [2], the target named is T1, 5HT1A (Homo sapiens, UniProt P08908).
T1 sequence (P08908 1-422): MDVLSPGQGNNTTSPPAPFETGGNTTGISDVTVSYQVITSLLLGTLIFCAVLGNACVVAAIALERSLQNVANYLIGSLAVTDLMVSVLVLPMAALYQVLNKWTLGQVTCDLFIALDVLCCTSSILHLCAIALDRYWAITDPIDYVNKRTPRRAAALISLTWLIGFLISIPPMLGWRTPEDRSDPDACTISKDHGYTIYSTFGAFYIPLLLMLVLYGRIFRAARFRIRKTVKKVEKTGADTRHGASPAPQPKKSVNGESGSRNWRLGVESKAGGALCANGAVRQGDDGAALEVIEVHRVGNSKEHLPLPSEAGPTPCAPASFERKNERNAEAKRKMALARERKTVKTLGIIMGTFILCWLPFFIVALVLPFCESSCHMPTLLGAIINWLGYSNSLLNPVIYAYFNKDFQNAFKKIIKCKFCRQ
Kind of test: Calcium mobilization assay, 5-HT1A. It is filed as cell-based. In outline: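 CHO-Gα16 cells stably expressing human 5-HT1A, plated overnight at 25,000 cells/well in Ham's F12 with 10% FBS. Calcium 5 dye (1:40) in HBSS, 20 mM HEPES, 2.5 mM probenecid, pH 7.4, for 45 min at 37°C. Agonist mode: compound added at 10 s, fluorescence read 90 s. Antagonist mode: 15 min compound pretreatment, then EC50–EC80 5-HT. Three-parameter logistic fit.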
For orientation: Calcium assays in cells follow changes in intracellular calcium, usually with a dye or a luminescent sensor.

Test [3] has as its target 5HT2A (Homo sapiens, UniProt P28223). Kind of test: Calcium mobilization assay, 5-HT2A. It is filed as cell-based. In outline:
(§1)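 Stable human 5-HT2A or 5-HT2B HEK293 cells were plated overnight on PEI-coated plates at 40,000 or 35,000 cells/well in DMEM-HG, 10% FBS, 15 mM HEPES. Calcium 5 dye was loaded for 45 min at 37°C in HBSS/HEPES/probenecid, pH 7.4. Antagonist mode used 15 min compound pretreatment, then EC50–EC80 5-HT. Peak fluorescence change was fit to a three-parameter logistic.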

The target of test [4] is 5HT2B (Homo sapiens, UniProt P41595). The experiment in a line: Calcium mobilization assay, 5-HT2B. Type of test: cell-based. In outline:
as §1

Test [5] has as its target T2, hTAAR1 (Homo sapiens, UniProt Q96RJ0).
T2 sequence (Q96RJ0 1-339): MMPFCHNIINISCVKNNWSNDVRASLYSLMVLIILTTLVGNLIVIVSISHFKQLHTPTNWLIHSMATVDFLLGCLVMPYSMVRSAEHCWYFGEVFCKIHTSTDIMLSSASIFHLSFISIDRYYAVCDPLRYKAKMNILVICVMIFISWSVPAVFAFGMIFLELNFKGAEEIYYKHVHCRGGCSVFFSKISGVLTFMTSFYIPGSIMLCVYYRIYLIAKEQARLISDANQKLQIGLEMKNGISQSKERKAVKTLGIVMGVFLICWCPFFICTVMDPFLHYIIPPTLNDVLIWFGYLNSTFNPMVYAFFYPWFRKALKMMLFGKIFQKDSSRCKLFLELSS
Kind of test: hTAAR1 cAMP assay. Type of test: cell-based.

Test [6] has as its target CB1 (Homo sapiens, UniProt P21554). Kind of test: Calcium mobilization assay, CB1. It is filed as cell-based.
Test [7] has as its target CB2 (Homo sapiens, UniProt P34972). The experiment in a line: Calcium mobilization assay, CB2. It is filed as cell-based.
Test [8] deals with mu opioid receptor (Homo sapiens, UniProt P35372). The experiment in a line: Calcium mobilization assay, mu opioid receptor. Type of test: cell-based.
Chain of mu opioid receptor (P35372 whole entry): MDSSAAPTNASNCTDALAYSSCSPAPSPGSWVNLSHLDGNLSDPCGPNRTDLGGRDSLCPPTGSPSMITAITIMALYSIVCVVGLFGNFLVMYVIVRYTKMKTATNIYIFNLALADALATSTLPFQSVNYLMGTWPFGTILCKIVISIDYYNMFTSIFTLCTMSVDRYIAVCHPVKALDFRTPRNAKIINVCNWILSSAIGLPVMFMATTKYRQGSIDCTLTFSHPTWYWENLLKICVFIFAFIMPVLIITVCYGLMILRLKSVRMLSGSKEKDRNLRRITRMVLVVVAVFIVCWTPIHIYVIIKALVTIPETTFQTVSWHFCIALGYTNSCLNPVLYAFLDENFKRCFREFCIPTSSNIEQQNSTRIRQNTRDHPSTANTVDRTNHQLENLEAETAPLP
Test [9] concerns the target delta opioid receptor (Homo sapiens, UniProt P41143). Kind of test: Calcium mobilization assay, delta opioid receptor. It is filed as cell-based.
Test [10] deals with kappa opioid receptor (Homo sapiens, UniProt P41145). Kind of test: Calcium mobilization assay, kappa opioid receptor. It is filed as cell-based.
Chain of kappa opioid receptor (P41145 whole entry): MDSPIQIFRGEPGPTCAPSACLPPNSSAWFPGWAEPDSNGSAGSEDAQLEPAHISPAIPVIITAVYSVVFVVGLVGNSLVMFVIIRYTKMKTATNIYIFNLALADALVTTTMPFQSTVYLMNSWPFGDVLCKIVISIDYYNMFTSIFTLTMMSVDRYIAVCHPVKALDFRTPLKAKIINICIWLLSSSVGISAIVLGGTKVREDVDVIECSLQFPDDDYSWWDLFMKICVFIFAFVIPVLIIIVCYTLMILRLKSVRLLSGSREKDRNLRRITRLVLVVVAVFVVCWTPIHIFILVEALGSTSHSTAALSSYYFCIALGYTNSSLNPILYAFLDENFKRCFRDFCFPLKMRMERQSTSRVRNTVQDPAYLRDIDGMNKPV
The target in test [11] is T3, APJ (Apelin) (Homo sapiens, UniProt P35414).
T3 sequence (P35414 1-380): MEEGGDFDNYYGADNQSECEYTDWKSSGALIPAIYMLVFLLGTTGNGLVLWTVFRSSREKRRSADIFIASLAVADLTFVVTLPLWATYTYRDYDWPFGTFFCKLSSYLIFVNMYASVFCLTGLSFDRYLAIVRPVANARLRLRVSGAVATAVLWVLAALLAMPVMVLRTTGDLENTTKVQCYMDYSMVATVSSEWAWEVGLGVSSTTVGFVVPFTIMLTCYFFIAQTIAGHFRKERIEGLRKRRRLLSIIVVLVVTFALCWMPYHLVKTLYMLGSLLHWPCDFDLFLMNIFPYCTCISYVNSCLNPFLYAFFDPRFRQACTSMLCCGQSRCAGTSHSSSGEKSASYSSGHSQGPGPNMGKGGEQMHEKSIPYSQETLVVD
Kind of test: Calcium mobilization assay, APJ. It is filed as cell-based. The method in brief: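 CHO-Gα16-APJ cells were plated overnight at 30,000 cells/well in DMEM/F12 with 10% FBS and loaded with Calcium 5 dye for 45 min at 37°C. Compound dilutions contained BSA/DMSO: 2.25% BSA/9% DMSO for pretreatment, 0.25% BSA/1% DMSO for treatment. Antagonist mode: 15 min pretreatment, then EC50–EC80 apelin. Fluorescence was read on FLIPR or FlexStation. EC50/IC50 came from a three-parameter logistic fit.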

In test [12] the target is CaV 3.1 (Homo sapiens, UniProt O43497). Kind of test: Calcium voltage channel 3.1 calcium mobilization assay. It is filed as cell-based.
The target in test [13] is CaV 3.2 (Homo sapiens, UniProt O95180). Kind of test: Calcium voltage channel 3.2 calcium mobilization assay. Type of test: cell-based.
In test [14] the target is TRPV1 (Homo sapiens, UniProt Q8NER1). The experiment in a line: Calcium mobilization assay, TRPV1. Type of test: cell-based. The method in brief:
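HEK293 cells stably expressing human TRPV1, plated overnight at 30,000 cells/well on PEI-coated plates in DMEM-HG with 10% FBS. Calcium 5 dye in HBSS, 20 mM HEPES, 2.5 mM probenecid, pH 7.4, for 45 min at 37°C. Antagonist mode: 15 min compound pretreatment, then EC50–EC80 capsaicin. Agonist mode: compound added directly. Three-parameter logistic fit.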

For test [15], the system named is NPS receptors. The experiment in a line: In vitro calcium mobilization assay, NPS receptor antagonism. The following applies: vs 13 receptors and ion channels of Table 1. It is filed as cell-based.
The test system of test [16] is NPS receptors. Conditions: calcium mobilization; ref Zhang et al., 2008; cited from earlier work.
Test [17] relates to food-maintained responding. Conditions: rats, ref Schmoutz et al., 2012, cited from earlier work.
The subject of test [18] is cocaine self-administration. The following applies: rats; 5–30 mg/kg i.p.; ref Schmoutz et al., 2012; cited from earlier work.

pEC50, pIC50: −log10 of the molar value. Where a name gives a salt, the structure may show the parent alone. Some results are limits rather than exact numbers.

The term pEC50 denotes the negative decadic logarithm of the EC50, by convention in mol/L. A word on the pIC50: it is the IC50 on a negative log10 scale, so that one unit is a factor of ten.

Chain of TRPV1 (Q8NER1 whole entry): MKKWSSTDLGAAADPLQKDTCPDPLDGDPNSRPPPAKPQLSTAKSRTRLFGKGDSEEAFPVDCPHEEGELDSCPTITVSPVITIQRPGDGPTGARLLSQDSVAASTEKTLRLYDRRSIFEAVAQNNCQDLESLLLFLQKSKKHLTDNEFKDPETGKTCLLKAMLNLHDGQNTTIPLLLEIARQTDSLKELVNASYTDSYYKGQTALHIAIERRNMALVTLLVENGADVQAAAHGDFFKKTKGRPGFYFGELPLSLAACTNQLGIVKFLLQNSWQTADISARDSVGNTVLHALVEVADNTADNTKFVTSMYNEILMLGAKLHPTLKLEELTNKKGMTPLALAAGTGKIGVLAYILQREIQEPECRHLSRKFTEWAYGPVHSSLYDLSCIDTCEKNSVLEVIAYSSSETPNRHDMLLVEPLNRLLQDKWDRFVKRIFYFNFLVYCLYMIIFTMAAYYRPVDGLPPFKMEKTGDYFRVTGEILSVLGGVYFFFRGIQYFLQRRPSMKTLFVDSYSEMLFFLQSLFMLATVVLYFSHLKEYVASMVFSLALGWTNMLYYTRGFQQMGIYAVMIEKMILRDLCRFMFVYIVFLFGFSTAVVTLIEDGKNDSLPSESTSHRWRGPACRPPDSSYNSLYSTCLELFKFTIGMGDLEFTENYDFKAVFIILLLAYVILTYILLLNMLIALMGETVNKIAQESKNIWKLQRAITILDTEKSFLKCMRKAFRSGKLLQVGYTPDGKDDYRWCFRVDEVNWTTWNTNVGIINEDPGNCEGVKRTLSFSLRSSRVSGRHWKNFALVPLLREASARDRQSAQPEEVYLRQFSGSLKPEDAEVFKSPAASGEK
Chain of 5HT2B (P41595 whole entry): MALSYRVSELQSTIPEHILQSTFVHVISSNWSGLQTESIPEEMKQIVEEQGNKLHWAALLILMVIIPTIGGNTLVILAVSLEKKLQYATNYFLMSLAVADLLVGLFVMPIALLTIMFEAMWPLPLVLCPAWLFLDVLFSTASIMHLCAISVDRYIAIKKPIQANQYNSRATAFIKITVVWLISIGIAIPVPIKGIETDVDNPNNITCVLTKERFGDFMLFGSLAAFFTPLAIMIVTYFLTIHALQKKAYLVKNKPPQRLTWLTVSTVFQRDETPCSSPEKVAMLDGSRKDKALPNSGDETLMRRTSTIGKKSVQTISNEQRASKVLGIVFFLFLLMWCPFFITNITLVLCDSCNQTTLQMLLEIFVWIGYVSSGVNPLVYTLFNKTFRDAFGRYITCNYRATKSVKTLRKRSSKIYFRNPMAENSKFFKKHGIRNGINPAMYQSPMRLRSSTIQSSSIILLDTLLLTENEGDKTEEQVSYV
Chain of CB1 (P21554 whole entry): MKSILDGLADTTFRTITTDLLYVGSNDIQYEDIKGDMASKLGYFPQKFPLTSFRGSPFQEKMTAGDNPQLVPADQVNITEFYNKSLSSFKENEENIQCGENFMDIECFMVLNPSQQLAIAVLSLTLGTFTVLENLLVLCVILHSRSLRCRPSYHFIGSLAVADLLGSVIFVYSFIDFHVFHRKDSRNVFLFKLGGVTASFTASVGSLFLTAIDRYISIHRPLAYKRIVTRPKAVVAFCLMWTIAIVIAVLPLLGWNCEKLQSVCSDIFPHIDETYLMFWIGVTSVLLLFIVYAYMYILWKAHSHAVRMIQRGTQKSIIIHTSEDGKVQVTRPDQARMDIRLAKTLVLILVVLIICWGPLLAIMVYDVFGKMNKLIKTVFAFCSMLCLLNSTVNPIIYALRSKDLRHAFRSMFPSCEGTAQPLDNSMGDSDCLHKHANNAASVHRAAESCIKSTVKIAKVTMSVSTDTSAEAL
Chain of CB2 (P34972 whole entry): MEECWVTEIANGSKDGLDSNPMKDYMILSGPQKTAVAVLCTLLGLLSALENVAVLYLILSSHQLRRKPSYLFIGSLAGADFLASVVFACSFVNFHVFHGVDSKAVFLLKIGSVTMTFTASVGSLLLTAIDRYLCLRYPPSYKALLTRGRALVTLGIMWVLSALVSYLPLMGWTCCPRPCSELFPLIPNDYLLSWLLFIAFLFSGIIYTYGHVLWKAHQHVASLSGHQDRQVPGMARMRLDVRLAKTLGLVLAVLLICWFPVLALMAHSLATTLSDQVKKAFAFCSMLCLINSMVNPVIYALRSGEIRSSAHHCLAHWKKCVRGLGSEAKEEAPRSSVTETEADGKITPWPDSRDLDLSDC
Chain of delta opioid receptor (P41143 whole entry): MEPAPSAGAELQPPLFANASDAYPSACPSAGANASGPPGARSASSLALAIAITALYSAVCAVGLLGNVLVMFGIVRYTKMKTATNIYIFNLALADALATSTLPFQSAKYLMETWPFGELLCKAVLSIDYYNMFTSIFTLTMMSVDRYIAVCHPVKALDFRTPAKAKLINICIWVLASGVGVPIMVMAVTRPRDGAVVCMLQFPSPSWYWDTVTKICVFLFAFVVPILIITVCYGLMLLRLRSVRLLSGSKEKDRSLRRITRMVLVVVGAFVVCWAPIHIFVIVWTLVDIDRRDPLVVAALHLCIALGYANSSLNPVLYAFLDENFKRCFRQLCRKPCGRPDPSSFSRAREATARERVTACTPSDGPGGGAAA
Chain of 5HT2A (P28223 whole entry): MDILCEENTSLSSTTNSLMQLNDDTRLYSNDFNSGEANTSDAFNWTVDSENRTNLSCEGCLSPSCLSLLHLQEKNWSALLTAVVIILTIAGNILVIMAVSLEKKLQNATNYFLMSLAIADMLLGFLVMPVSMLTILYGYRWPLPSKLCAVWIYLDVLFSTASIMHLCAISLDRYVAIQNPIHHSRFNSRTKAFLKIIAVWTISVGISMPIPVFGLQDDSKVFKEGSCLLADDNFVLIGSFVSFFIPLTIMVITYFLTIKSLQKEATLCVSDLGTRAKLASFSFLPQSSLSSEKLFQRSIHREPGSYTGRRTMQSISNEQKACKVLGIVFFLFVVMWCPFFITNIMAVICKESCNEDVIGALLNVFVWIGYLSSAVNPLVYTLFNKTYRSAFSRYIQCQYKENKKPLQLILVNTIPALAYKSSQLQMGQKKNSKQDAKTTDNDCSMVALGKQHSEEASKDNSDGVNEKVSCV

For `CCCC(C(=O)c1ccc2c(c1)OCO2)N1CCCC1.Cl` (racemic) [MDPV, (±)-3,4-methylenedioxypyrovalerone HCl, reference compound], the “Effect on ICSS, drug alone” value in [1] (3.2 mg/kg MDPV vs vehicle + vehicle) is “facilitated ICSS across a broad range of frequencies (1.75–2.05 log Hz)”.

For `COC(=O)[C@H]1[C@@H](OC(=O)c2ccccc2)C[C@@H]2CC[C@H]1N2C` [Cocaine, (−)-Cocaine HCl, reference compound], the “Effect on ICSS, drug alone” value in [1] (10 mg/kg cocaine) is “facilitated ICSS across a broad range of six frequencies (1.75–2.0 log Hz)”.

Regarding `O=C(NCCN1CCCCC1)N1CCN2C(=O)OC(c3ccccc3)(c3ccccc3)C2C1` (stereo not shown) [RTI-118, 3-oxo-1,1-diphenyl-N-(2-(piperidin-1-yl)ethyl)tetrahydro-1H-oxazolo[3,4-a]pyrazine-7(3H)-carboxamide], the pEC50 in test [2], in test [3], in test [4], in test [5], in [6] and in test [7] was less than 5.00 each time. For the same compound, the pEC50 in test [8], in test [9], in test [10], in test [11] and in test [14] was less than 5.00 throughout. Moreover, the negative-log IC50 (pIC50) in test [2], in test [3], in test [4], in test [5], in test [6] and in test [7] was less than 5.00 in each case. In addition, the pIC50 in test [8], in [9], in test [10], in test [11], in [12] and in [13] was less than 5.00 throughout. Besides, in test [14], the pIC50 is less than 5.00. In addition, in [15], the “Selectivity for NPS receptors relative to the other targets” value was “at least 100 fold”. In addition, the “Effect on ICSS, drug alone” value in [1] (10 mg/kg RTI-118) is “significantly increased ICSS at one frequency (1.9 log Hz)”; in test [1] (32 mg/kg RTI-118, first group of rats) it was “significantly decreased ICSS at only one frequency (2.05 log Hz)”; in test [1] (32 mg/kg RTI-118, second group of rats (MDPV study)) it was “did not significantly alter ICSS at any frequency”; in test [1] (low doses of 3.2–10 mg/kg RTI-118), “had little effect on ICSS”. Besides, the “Effect of pretreatment on MDPV-induced facilitation of ICSS” value in [1] (32 mg/kg RTI-118 + 3.2 mg/kg MDPV) is on record as “did not alter MDPV-induced facilitation of ICSS”. In test [1] (pretreatment + 10 mg/kg cocaine vs vehicle + 10 mg/kg cocaine), the “Effect of pretreatment on cocaine-induced facilitation of ICSS” value is “attenuation of cocaine effects was statistically significant only at the highest RTI-118 dose (32 mg/kg)”. Besides, the “Ke value as an antagonist at NPS receptors” value in test [16] is 109 ± 23 nM. Also, in [17] (30 mg/kg), the “Reduction in rates of food-maintained responding” value was “up to 20%”. The “Effect on rates of food-maintained responding” value in [17] (doses up to 20 mg/kg IP) was “had no effect on rates of food-maintained responding”. Besides, the “Effect on cocaine self-administration” value in test [18] is “dose-dependent and nearly complete elimination of cocaine self-administration”.

Source of the values: paper PMC4259821 (European journal of pharmacology, 2014).
